Measured values from ChEMBL document CHEMBL3808298, “The combination of quinazoline and chalcone moieties leads to novel potent heterodimeric modulators of breast cancer resistance protein (BCRP/ABCG2)” (Eur J Med Chem, 2016).
pIC50: −log10 of the molar value. Activity calls are given as the source filed them. The calls are words filed in the database; no cut-off is given here.

What was measured:
[1] = target: T1, Broad substrate specificity ATP-binding cassette transporter ABCG2 (Homo sapiens, UniProt Q9UNQ0); test: Inhibition of human C-terminal GFP-tagged ABCG2 expressed in MDCK2 cells using pheophorbide A as substrate preincubated for 20 mins followed by substrate addition measured after 120 mins by flow cytometry; format: cell-based, MDCK-II
T1 sequence (Q9UNQ0 whole entry): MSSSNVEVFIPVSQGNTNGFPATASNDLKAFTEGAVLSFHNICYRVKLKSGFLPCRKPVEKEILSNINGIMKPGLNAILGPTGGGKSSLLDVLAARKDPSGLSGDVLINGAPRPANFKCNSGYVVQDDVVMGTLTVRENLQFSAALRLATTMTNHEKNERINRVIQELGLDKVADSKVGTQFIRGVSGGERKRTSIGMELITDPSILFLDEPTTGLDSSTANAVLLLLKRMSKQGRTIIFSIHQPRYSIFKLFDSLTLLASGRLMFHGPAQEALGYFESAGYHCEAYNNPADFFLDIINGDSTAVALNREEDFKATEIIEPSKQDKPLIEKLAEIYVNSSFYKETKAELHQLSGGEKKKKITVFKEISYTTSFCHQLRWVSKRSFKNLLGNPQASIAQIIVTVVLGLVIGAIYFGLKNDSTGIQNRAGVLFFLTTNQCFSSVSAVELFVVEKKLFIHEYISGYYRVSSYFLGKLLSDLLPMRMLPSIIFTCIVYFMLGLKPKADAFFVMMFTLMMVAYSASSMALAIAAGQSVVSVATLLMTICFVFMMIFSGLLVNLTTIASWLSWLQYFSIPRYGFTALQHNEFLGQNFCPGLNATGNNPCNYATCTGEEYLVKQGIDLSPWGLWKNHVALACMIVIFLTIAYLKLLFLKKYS
Procedure, shortened: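 MDCK II BCRP cells, about 45,000/well in KHB, preincubated with compound for 20 min at 37 °C, 5% CO2. Pheophorbide A added (5 µM solution), then 120 min to steady state. Flow cytometry: excitation 488 nm, emission >670 nm (FL3); GFP in FL1. IC50 from 4-parameter logistic fit; duplicates.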

[2] = target: ATP-dependent translocase ABCB1 (Homo sapiens, UniProt P08183); test: Inhibition of ABCB1 in human A2780/ADR cells incubated for 30 mins measured up to 3600 secs with time intervals of 60 secs by calcein accumulation assay; format: cell-based
[3] = target: ABCB1 (P-glycoprotein) (Homo sapiens, UniProt P08183); test: Inhibition of ABCB1 in human A2780/ADR cells at 10 uM incubated for 30 mins measured up to 3600 secs with time intervals of 60 secs by calcein accumulation assay relative to cyclosporine A; format: cell-based; settings: probe calcein, read-out: Imax
Procedure, shortened: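 A2780adr cells, about 30,000/well, preincubated with compound for 30 min. Calcein AM then added (1.25 µM solution); fluorescence (ex 485/em 520 nm) read every 60 s to 3600 s at 37 °C. […] IC50 by four-parameter logistic fit, variable slope.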

[4] = Cytotoxicity against MDCK2 cells assessed as reduction in cell viability after 72 hrs by MTT assay; format: cell-based, Canis lupus familiaris, MDCK-II; settings: dog
Procedure, shortened: (§1)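 Seeding 3 x 10³ cells/well, 6 h attachment at 37 °C, 5% CO2, then compound for 72 h. Controls: 10% DMSO (positive), medium (negative). MTT 5 mg/ml stock for 1 h; formazan in DMSO; A570, background 690 nm. Normalized to control; GI50 from variable-slope sigmoidal fit.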

[5] = Cytotoxicity against MDCK2 cells expressing human C-terminal GFP-tagged ABCG2 assessed as reduction in cell viability after 72 hrs by MTT assay; format: ADME, cell-based, Canis lupus familiaris, MDCK-II; settings: dog; procedure, shortened: as §1
[6] = system: ABCG2; test: Therapeutic ratio of GI50 for MDCK2 cells expressing human C-terminal GFP-tagged ABCG2 to IC50 for human C-terminal GFP-tagged ABCG2 expressed in MDCK2 cells; format: ADME, cell-based; settings: dog, read-out: TI
Procedure, shortened: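 Ratio of GI50 from a 72 h MTT assay in MDCK II BCRP cells to IC50 from the pheophorbide A assay in the same cells.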

[7] = Cytotoxicity against human A2780/ADR cells overexpressing ABCB1 assessed as reduction in cell viability after 72 hrs by MTT assay; format: ADME, cell-based
Procedure, shortened: (§2)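 MTT assay in A2780 and ABCB1-overexpressing doxorubicin-resistant A2780adr cells; A2780adr given 1 μM doxorubicin for one passage every 10 passages. 8 x 10³ cells/well, 6 h attachment, 72 h compound exposure at 37 °C, 5% CO2. MTT 1 h, DMSO solubilization, A570 with 690 nm background. Normalized data; GI50 by variable-Hill-slope sigmoidal regression.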

[8] = Cytotoxicity against human A2780 cells assessed as reduction in cell viability after 72 hrs by MTT assay; format: cell-based; procedure, shortened: as §2
[9] = system: ABCB1 (P-glycoprotein); test: Therapeutic ratio of GI50 for human A2780/ADR cells overexpressing ABCB1 to IC50 for ABCB1 in human A2780/ADR cells; format: ADME, cell-based; settings: read-out: TI
[10] = Cytotoxicity against MDCK2 cells expressing human C-terminal GFP-tagged ABCG2 assessed as reduction in cell viability at 10 uM after 72 hrs by MTT assay; format: ADME, cell-based, Canis lupus familiaris; settings: dog, mdck-ii
[11] = Cytotoxicity against MDCK2 cells assessed as reduction in cell viability at 10 uM after 72 hrs by MTT assay; format: cell-based, Canis lupus familiaris; settings: dog, mdck-ii
[12] = target: T1, Broad substrate specificity ATP-binding cassette transporter ABCG2; test: Inhibition of vanadate-sensitive ATPase activity of recombinant human ABCG2 expressed in baculovirus infected Sf9 cell membrane assessed as decrease in inorganic phosphate production at 1 uM after 20 mins by colorimetry; settings: sf9, 20 min
Procedure, shortened: (§3)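 Sf9 membranes from cells infected with baculovirus carrying human wild-type ABCG2, cholesterol-loaded; protein by BCA. Buffer: 40 mM MOPS-Tris pH 7.0, 50 mM KCl, 2 mM DTT, 500 µM EGTA-Tris, 5 mM azide, 1 mM ouabain, 10 µg protein. Reaction started with 3.3 mM MgATP, 20 min at 37 °C. Basal activity with 1 mM orthovanadate; 1 µM quercetin and 1 µM Ko143 as references. Pi by molybdate/ascorbate at 880 nm against K2HPO4 standard; triplicates.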

[13] = target: T1, Broad substrate specificity ATP-binding cassette transporter ABCG2; test: Inhibition of vanadate-sensitive ATPase activity of recombinant human ABCG2 expressed in baculovirus infected Sf9 cell membrane assessed as decrease in inorganic phosphate production up to 1 uM after 20 mins by colorimetry; settings: sf9, 20 min; procedure, shortened: as §3
[14] = target: T1, Broad substrate specificity ATP-binding cassette transporter ABCG2; test: Induction of vanadate-sensitive ATPase activity of recombinant human ABCG2 expressed in baculovirus infected Sf9 cell membrane assessed as increase in inorganic phosphate production at >1 uM after 20 mins by colorimetry; settings: sf9, 20 min; procedure, shortened: as §3
[15] = system: MDCK-II; test: Potentiation of SN-38-induced cytotoxicity in MDCK2 cells assessed as decrease in cell viability at 0.01 to 0.1 uM after 72 hrs by MTT assay; format: functional, cell-based; settings: Canis lupus familiaris
Procedure, shortened: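 SN-38 dose-response curves in MDCK II BCRP cells (canine kidney line stably transfected with human ABCG2 C-terminally fused to GFP) and parental MDCK II wild-type cells. Modulator was present at a final 0.01 or 0.1 µM. Cells were seeded at 3 x 10³ per well, attached 6 h, then exposed 72 h. MTT was read at 570 nm minus 690 nm. Data were normalized and fitted with variable-slope sigmoidal regression.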

[16] = system: MCF7; test: Drug uptake in human MCF7 cells at 10 uM after 2 hrs by confocal laser scanning microscopic analysis; format: ADME, cell-based; settings: mcf7, 2 h
Procedure, shortened: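 Parental MCF-7 cells, 1 x 10^5 seeded in dishes for 48 h to 50-60% confluence, then exposed to 10 µM compound for 2 h. Supernatant replaced with KHB; confocal imaging at 37 °C, excitation 405 nm, emission 425-475 nm.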

[17] = target: T1, Broad substrate specificity ATP-binding cassette transporter ABCG2; test: Inhibition of ABCG2 in human MCF7/MX cells assessed as intracellular pheophorbide A accumulation at 10 uM after 2 hrs by confocal laser scanning microscopic analysis; format: cell-based
Procedure, shortened: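 MCF-7 MX cells (ABCG2-overexpressing; 0.1 µM mitoxantrone every 10 passages) incubated with pheophorbide A together with compound for 2 h. Imaged by confocal laser scanning microscopy at 37 °C after replacing the medium with KHB.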

[18] = system: MCF7; test: Drug uptake in human MCF7 cells up to 60 mins by fluorescence spectroscopic analysis; format: ADME, cell-based; settings: mcf7, 1 h
Procedure, shortened: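 Parental MCF-7 cells, 1 x 10^6 per 4.5 ml KHB, incubated with compound for varying times […]. After a KHB wash, intracellular fluorescence was read in a fluorescence spectrometer.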

Chain of ABCB1 (P-glycoprotein) (Homo sapiens, UniProt P08183) (P08183 whole entry): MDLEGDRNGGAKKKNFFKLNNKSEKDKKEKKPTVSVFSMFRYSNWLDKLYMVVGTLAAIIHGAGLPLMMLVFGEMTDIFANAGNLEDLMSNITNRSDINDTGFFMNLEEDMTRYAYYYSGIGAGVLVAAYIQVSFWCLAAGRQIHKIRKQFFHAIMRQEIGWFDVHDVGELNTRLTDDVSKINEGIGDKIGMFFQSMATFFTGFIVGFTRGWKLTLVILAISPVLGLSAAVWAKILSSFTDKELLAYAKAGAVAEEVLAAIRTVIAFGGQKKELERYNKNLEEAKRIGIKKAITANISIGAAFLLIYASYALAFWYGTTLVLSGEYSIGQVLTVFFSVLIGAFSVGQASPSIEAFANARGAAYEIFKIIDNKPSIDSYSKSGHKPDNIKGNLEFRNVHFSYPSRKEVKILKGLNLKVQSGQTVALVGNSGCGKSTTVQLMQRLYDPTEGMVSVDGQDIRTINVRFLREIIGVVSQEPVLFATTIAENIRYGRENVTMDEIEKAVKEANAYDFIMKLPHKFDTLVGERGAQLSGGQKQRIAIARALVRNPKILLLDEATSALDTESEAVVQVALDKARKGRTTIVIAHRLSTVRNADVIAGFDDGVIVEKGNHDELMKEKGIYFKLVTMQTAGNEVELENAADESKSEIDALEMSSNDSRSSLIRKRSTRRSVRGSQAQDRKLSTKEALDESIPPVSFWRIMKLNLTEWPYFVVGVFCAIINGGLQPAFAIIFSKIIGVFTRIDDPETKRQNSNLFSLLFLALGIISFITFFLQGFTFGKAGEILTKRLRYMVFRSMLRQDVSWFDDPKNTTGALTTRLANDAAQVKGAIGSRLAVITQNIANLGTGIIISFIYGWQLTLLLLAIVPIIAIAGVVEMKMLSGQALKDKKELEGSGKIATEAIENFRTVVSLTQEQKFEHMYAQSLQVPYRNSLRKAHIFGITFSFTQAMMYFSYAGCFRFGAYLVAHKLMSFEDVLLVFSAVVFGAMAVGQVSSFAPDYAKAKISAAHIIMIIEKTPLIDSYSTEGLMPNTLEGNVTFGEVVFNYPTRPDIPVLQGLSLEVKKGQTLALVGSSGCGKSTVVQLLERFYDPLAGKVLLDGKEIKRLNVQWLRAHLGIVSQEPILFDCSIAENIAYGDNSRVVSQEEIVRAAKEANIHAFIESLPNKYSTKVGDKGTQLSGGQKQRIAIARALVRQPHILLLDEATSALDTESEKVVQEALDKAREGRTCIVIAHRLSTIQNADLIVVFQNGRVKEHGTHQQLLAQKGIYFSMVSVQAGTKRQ
Chain of ATP-dependent translocase ABCB1 (P08183 whole entry): as above

Compound	pIC50 [1]	pIC50 [2]	GI50 at 72 h [4] [µM]	GI50 at 72 h [5] [µM]	selectivity ratio [6]	further results
COc1ccc(/C=C/C(=O)c2cccc(Nc3nc(-c4ccc(OC)c(OC)c4)nc4ccccc34)c2)cc1	6.68	5.89	10.3	13.1	62	inhibition at 30 min, 10 µM [3]: 70%; GI50 at 72 h [7]: 3.25 µM; GI50 at 72 h [8]: 4.39 µM; selectivity ratio [9]: 3
COc1cccc(/C=C/C(=O)c2ccc(Nc3nc(-c4ccccc4)nc4ccccc34)cc2)c1	6.06	4.49				Activity [10]: Toxic; Activity [11]: Toxic
COc1ccc(/C=C/C(=O)c2ccc(Nc3nc(-c4ccc(OC)c(OC)c4)nc4ccccc34)cc2)cc1	5.50					
COc1ccc(/C=C/C(=O)c2cccc(Nc3nc(-c4ccccc4)nc4ccccc34)c2)cc1	6.01					
COc1ccc(/C=C/C(=O)c2ccc(Nc3ncnc4cc(OC)c(OC)cc34)cc2)cc1OC	5.91					inhibition (INH) [12]: Active
COc1cccc(/C=C/C(=O)c2ccc(Nc3ncnc4cc(OC)c(OC)cc34)cc2)c1	6.41	5.12				inhibition (INH) [12]: Active; inhibition (INH) [13]: Active; Activity [14]: Not Active
COc1cccc(/C=C/C(=O)c2cccc(Nc3nc(-c4ccccc4)nc4ccccc34)c2)c1	6.17					Activity [10]: Toxic; Activity [11]: Toxic
COc1cccc(/C=C/C(=O)c2cccc(Nc3nc(-c4ccc(OC)c(OC)c4)nc4ccccc34)c2)c1	6.51	5.08	65.5	84.7	273	
COc1ccc(/C=C/C(=O)c2cccc(Nc3nc(-c4ccccc4)nc4ccccc34)c2)cc1OC	6.34					
COc1ccc(/C=C/C(=O)c2cccc(Nc3ncnc4ccccc34)c2)cc1OC	5.89	6.38	3.42	5.14	4	inhibition at 30 min, 10 µM [3]: 66%; GI50 at 72 h [7]: 0.7 µM; GI50 at 72 h [8]: 0.65 µM; selectivity ratio [9]: 2
COc1cccc(/C=C/C(=O)c2ccc(Nc3ncnc4ccccc34)cc2)c1	6.17	5.25				Activity [10]: Toxic; Activity [11]: Toxic
O=C(/C=C/c1ccccc1)c1ccc(Nc2nc(-c3ccccc3)nc3ccccc23)cc1	6.04					
COc1ccc(/C=C/C(=O)c2ccc(Nc3nc(-c4ccccc4)nc4ccccc34)cc2)cc1	5.45					
COc1ccc(-c2nc(Nc3ccc(C(=O)/C=C/c4ccccc4)cc3)c3ccccc3n2)cc1OC	5.96					
COc1cccc(/C=C/C(=O)c2ccc(Nc3nc(-c4ccc(OC)c(OC)c4)nc4ccccc34)cc2)c1	6.44	4.84				
COc1ccc(/C=C/C(=O)c2cccc(Nc3ncnc4ccccc34)c2)cc1	6.05	5.15				
COc1ccc2c3c([nH]c2c1)[C@H](CC(C)C)N1C(=O)[C@H](CCC(=O)OC(C)(C)C)NC(=O)[C@@H]1C3			10.9	11.1		Activity [15]: Active
COc1ccc(/C=C/C(=O)c2ccc(Nc3nc(-c4ccccc4)nc4ccccc34)cc2)cc1OC	6.54	4.73	3.46	4.8	17	Activity [10]: Toxic; Activity [11]: Toxic
COc1ccc(/C=C/C(=O)c2ccc(Nc3ncnc4ccccc34)cc2)cc1OC	6.08	5.63				inhibition at 30 min, 10 µM [3]: 61%; Drug uptake [16]: Active; inhibition (INH) [17]: Active; Drug uptake [18]: Active
COc1ccc(/C=C/C(=O)c2cccc(Nc3ncnc4cc(OC)c(OC)cc34)c2)cc1	6.49	5.38	16.9	12.7	40	inhibition (INH) [12]: Active
COc1ccc(/C=C/C(=O)c2cccc(Nc3nc(-c4ccc(OC)c(OC)c4)nc4ccccc34)c2)cc1OC	6.22	6.32	12.6	10.9	18	inhibition at 30 min, 10 µM [3]: 76%; GI50 at 72 h [7]: 1.71 µM; GI50 at 72 h [8]: 1.98 µM; selectivity ratio [9]: 4
COc1ccc(/C=C/C(=O)c2cccc(Nc3ncnc4cc(OC)c(OC)cc34)c2)cc1OC	5.77	6.07	6.14	11.5	7	inhibition (INH) [12]: Active; inhibition at 30 min, 10 µM [3]: 68%; GI50 at 72 h [7]: 1.5 µM; GI50 at 72 h [8]: 1.35 µM; selectivity ratio [9]: 2
